Sampled rows, rich in hits. Any-hit rate of the full collection: about 6.4%.
H69AR inhibit: blocks growth of human H69AR lung tumor cells; H69AR lung tumor viability, ATP luminescence, 72 h; active compounds read low; viability, % at 10 µM; 85,000 compounds, 6% hits;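 active means viability at or below 40%; inactive means viability above 40%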;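 further: multidrug resistant small cell line overexpressing MRP-1 efflux transporter; 100% = mean luminescence of untreated control wells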
Jurkat viability: cytotoxicity toward Jurkat cells; Jurkat E6.1 viability, ATP luminescence, 48 h; inhibition, % at 4 µM; 56,000 compounds, 1.2% hits; AID 463;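 active means inhibition above the mean inhibition of all tested compounds plus 3 SD, cut at about 28% in these data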
Ecoli tolC: E. coli tolC mutant growth inhibition; E. coli BW25113 tolC mutant growth, OD615; growth inhibition, % at 10 µM (by protocol); 65,000 compounds, 2.2% hits;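 active means growth inhibition at or above a cutoff equal to the mean over every tested compound plus 3 SD, cut at about 60% in these data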;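 further: growth measured after 20 h incubation at 37 °C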
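signal = optical density read at 615 nm | test system = E. coli ΔtolC::kan strain BW25113 | timing = 20 h compound exposure of bacteria at 37 °C | buffer or medium = LB medium plus 50 µg/mL kanamycin | compound dosing = 10 µM final, single dose | evaluation = % inhibition of E. coli growth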
E coli WT exp: blocks growth of wild type E. coli BW25113; OD600 absorbance; growth inhibition, % at 100 µM; 98,000 compounds, 0.15% hits; AID 710;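 active means growth inhibition above about 50% at one test dose, limit read from the data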;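 further: growth measured after 20 h incubation at 37 °C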
Lung fibro prol: blocks proliferation of human lung fibroblasts; LL 47 human lung fibroblast viability, ATP luminescence; active compounds read low; viability, % at 10 µM; 85,000 compounds, 1.1% hits; AID 719;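 active means viability at or below 50% in the single dose screen; inactive means viability above 50%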;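 further: compound exposure lasted 72 h before the ATP readout; 100% = median luminescence of untreated cell-only wells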
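test system = LL 47 human lung fibroblasts | amount = 1,150 fibroblasts seeded per well | medium = 15% FBS in IMEM | times = overnight cell rest, 72 h compound treatment at 37 °C | measured by = CellTiter-Glo luminescence measuring cellular ATP | read-out = viability percentage against median untreated-cell control | benchmarks = cell-only wells, no compound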
HUVEC prolif 384: human endothelial cell proliferation inhibition | HUVEC proliferation, CellTiter-Glo luminescence, 72 h; active compounds read low | viability, % at 10 µM (by protocol) | 86,000 compounds, 1.1% hits | AID 648;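 active means viability at or below 30%; inactive means viability above 30%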;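 further: 100% = median luminescence of DMSO-only cell control wells on each plate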
Numbers without * were called inactive; nt = no result given.

SMILES | H69AR inhibit | Jurkat viability | Ecoli tolC | E coli WT exp | Lung fibro prol | HUVEC prolif 384
Cc1cccc(-c2nnc3n2N=C(c2ccccc2)CS3)c1 | 36* | nt | 10 | -2 | 91 | 97
Cc1ccc(C)c(C(=O)Cn2ncc(Cl)c(Cl)c2=O)c1 | 0.4* | nt | nt | -8 | 2.1* | 2.2*
COc1ccc(C=NCCCN2CCOCC2)cc1 | 82 | nt | 4 | 4 | 104 | 103
Cc1ccc(Cl)cc1N1CCN(C(=O)C2CCN(S(=O)(=O)c3c(C)nn(C)c3C)CC2)CC1 | 25* | 7 | 57 | -6 | 90 | 63
CC1(C)Cc2c(c(N3CCCC3)nc3sc4c(N5CCN(CCO)CC5)ncnc4c23)CO1 | 89 | nt | 65* | 12 | 74 | 68
C=CCn1c(SCc2cccnc2)nnc1-c1ccncc1 | 106 | 5 | -20 | -3 | 95 | 91
CCC(C)OC(=O)c1[nH]c2c(c1C)C(=O)CC(c1ccc(N(C)C)cc1)C2 (centres undefined) | 76 | 2 | 6 | 2 | 101 | 75
CSCCNC(=O)c1ccc(C(C)(C)C)cc1 | 100 | 1 | 13 | -4 | 94 | 88
COc1ccc(Cn2c(-c3ccco3)nc3oc4cc(OC)ccc4c(=O)c3c2=O)cc1 | 20* | -2 | 86* | -23 | 98 | 73
Nc1c(C(=O)NCCN2CCOCC2)c2nc3ccccc3nc2n1-c1ccccc1 | 36* | -1 | 0 | 6 | 98 | 96
Cn1cc(CN2CCc3ccccc3C2)c2ccccc21 | 70 | nt | -5 | 11 | 95 | 89
O=C(Nc1cccnc1)c1ccc(COc2cc(Cl)ccc2Cl)o1 | 37* | nt | nt | -7 | 82 | 50
C[C@@](Cc1ccc(O)c(O)c1)(NN)C(=O)O | nt | nt | -11 | nt | nt | nt
Cc1cc(NC(=O)COC(=O)[C@H](C)NC(=O)c2ccccc2)no1 | 96 | nt | nt | -4 | 96 | 85
O=C(Oc1ccc2ccccc2c1Cl)N1CCCC1 | 107 | 26 | 61* | 12 | 92 | 75
Cc1ccc(S(=O)(=O)NC(=NCC(=O)O)c2ccccc2)cc1 | 101 | -2 | -15 | -5 | 98 | 101
O=C(COc1ccc2ccccc2c1Br)N1CCOCC1 | 98 | 4 | 15 | 1 | 106 | 101
COCCN(CCOC)C(=O)c1sc2nc(-c3ccccc3)cn2c1C | 96 | 1 | -4 | 1 | 100 | 87
CCOC(=O)c1cnc2ccc(OCC)cc2c1N1CCN(c2ccccc2OC)CC1 | 29* | nt | nt | -17 | 87 | 67
Cc1ccccc1C(=O)N/N=C/c1ccc([N+](=O)[O-])s1 | 21* | nt | nt | 7 | 64 | 7.2*
CCOC(=O)N1CCN(C(=O)CC(C(=O)N2CCc3ccccc32)n2ccnc2)CC1 (centres undefined) | 72 | 4 | -8 | -3 | 107 | 91
CCOc1cc(S(=O)(=O)n2cc(-c3ccc(F)cc3)c(N)n2)cc(OCC)c1OCC | 98 | 4 | 63* | -7 | 99 | 85
O=C(O)c1ccc(NC(=S)NC(NC(=O)c2ccco2)C(Cl)(Cl)Cl)cc1 (centres undefined) | 95 | nt | nt | 0 | 86 | 80
COc1ccc(Cl)cc1NC(=O)CCN1CCN(c2ccccc2C)CC1 | nt | nt | -3 | 0 | nt | nt
CCCC(=O)C1=C(O)C(C(=O)OC)C(C)(C)CC1=NC(C)C (centres undefined) | 72 | nt | nt | nt | 98 | 100
SMILES | H69AR inhibit | Jurkat viability | Ecoli tolC | E coli WT exp | Lung fibro prol | HUVEC prolif 384
COc1ccccc1OCC(=O)Sc1ccc(C)cc1 | 64 | -2 | -27 | -1 | 105 | 68
Cc1ccc(OCc2nc(-c3ccccn3)n[nH]2)cc1 | 33* | nt | nt | 23 | 100 | 82
C=CCS(=O)(=O)c1nc2ccccc2s1 | 1.1* | nt | nt | 10 | 77 | 81
O=S(=O)(c1cc(-c2nnc(-c3ccc(Br)cc3)o2)ccc1Br)N1CCCCCC1 | 29* | nt | nt | nt | 94 | 77
Cc1ccccc1Cn1cnc2c(cnn2C(C)(C)C)c1=O | nt | -6 | 11 | 13 | nt | nt
O=C(c1ccc(COc2c(F)c(F)cc(F)c2F)o1)N1CCN(c2ccccc2)CC1 | 85 | nt | nt | nt | 96 | 99
COC(=O)c1ccccc1NC(=O)Cn1c(-c2nonc2N)nc2ccccc21 | 8.2* | 61* | -8 | -1 | 47* | 22*
C=C(C)COc1ccc(-c2n[nH]c(C)c2Oc2ccccc2OC)c(O)c1 | 7.2* | -2 | 88* | 9 | 87 | 29*
O=C1c2ccccc2C(=O)N1CCC(c1ccc(F)cc1)c1ccco1 (centres undefined) | 79 | 2 | 77* | 4 | 92 | 94
N#C/C(=C/c1ccc(N2CCCC2)c([N+](=O)[O-])c1)c1nc2ccccc2[nH]1 | nt | nt | nt | -15 | nt | nt
O=C(Nc1nc2ccc(S(=O)(=O)N3CCCCC3)cc2s1)c1ccncc1 | 84 | 3 | 31 | 3 | 93 | 83
Cc1ccc(S(=O)(=O)NCC2CCC(C(=O)NCc3ccc4c(c3)OCO4)CC2)cc1 (centres undefined) | 94 | nt | nt | -4 | 92 | 76
O=C(Nc1ccc(-c2nc3ccccc3o2)cc1)C1CCCO1 (centres undefined) | 88 | 9 | 18 | -3 | 105 | 86
CCOC(=O)c1c(-c2ccccc2)oc2ccc(O)c(CN(C)C)c12 | 10* | nt | nt | 7 | 73 | 55
N#Cc1nc(N2CCCC2)nc(N2CCCC2)n1 | 85 | 22 | 0 | 4 | 77 | 89
Cc1cnc(NC(=O)c2c(O)c3cccc4c3n(c2=O)CCC4)s1 | 5.7* | -10 | -10 | -2 | 97 | 89
COc1ccc(CC(=O)Nc2ccc(-c3nc4cc(C)ccc4o3)c(O)c2)cc1OC | 49 | 5 | 17 | -10 | 40* | 91
O=S1(=O)N=C(Nc2ccc(O)c(CN3CCCCC3)c2)c2ccccc21 | 33* | 1 | -5 | 2 | nt | 100
CCCCOc1ccccc1C1NC(=O)NC(C)=C1C(=O)OCc1ccco1 (centres undefined) | nt | 7 | 28 | -9 | nt | nt
Cn1c(=NC(=O)CCl)sc2ccccc21 | 1.4* | nt | nt | 6 | 2.4* | 76
O=C(CSc1n[nH]c(-c2ccccc2)n1)c1ccccc1 | 79 | 4 | 31 | 3 | 100 | 105
Cc1ccc(C(=O)c2c(C)oc3c2C(=O)C(=O)c2ccccc2-3)cc1 | 1.0* | nt | nt | -4 | 2.1* | 57
COc1cccc(-c2nnc(NC(=O)c3ccc(S(=O)(=O)N4CCOCC4)cc3)o2)c1 | 20* | 0 | 94* | -4 | 69 | 15*
COc1ccccc1N1CCN(C(=O)c2ccoc2C)CC1 | 95 | 2 | -12 | 8 | 96 | 92
Cc1cc(NC(=O)c2ccc(S(=O)(=O)N(C)C)cc2)n(-c2ccccn2)n1 | nt | nt | nt | -3 | nt | nt
CC(=O)Nc1nc(C)c(C(C)=O)s1 | 99 | nt | nt | 2 | 97 | 99
COc1cc(-c2nnc(SCc3ccccc3Cl)o2)cc(OC)c1OC | 80 | -5 | 77* | -1 | 98 | 100
O=c1c2[nH]c3ccccc3c2ncn1C1CCCCC1 | 55 | 5 | 5 | -13 | 103 | 90
COc1ccc(C2CC(=O)C(C=NCCCN3CCOCC3)=C(O)C2)cc1 (centres undefined) | nt | 7 | -3 | 1 | nt | nt
CCOC(=O)C1C(=O)NC(N2CCCCC2)=NC1c1ccccc1 (centres undefined) | 95 | 7 | -23 | -4 | 97 | 101

Compound activity: PubChem BioAssay, several laboratories
